In ChEMBL document CHEMBL4266051, “Diterpenoids from Euphorbia dulcis with Potassium Ion Channel Inhibitory Activity with Selective G Protein-Activated Inwardly Rectifying Ion Channel (GIRK) Blocking Effect” (J Nat Prod, 2018):

Tests used:
Format in all cases: cell-based
[1] = target: T1, Kir3.1/Kir3.4 (Homo sapiens) (UniProt P48549+P48544); test: Inhibition of GIRK-1/4 channel (unknown origin) expressed in HEK293 cells at 1 uM by automated patch clamp method relative to control
Procedure, shortened: (§1)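 HEK-293 cells stably expressing GIRK1/4 (Kir3.1/3.4) K+ channels; whole-cell currents recorded by automated patch clamp. Compounds screened at 1 and 10 μM, two or three cells per condition. Current values corrected using the current measured in K+-free external solution as baseline. Inhibition expressed as % of GIRK current; mean ± SEM, n = 2–3.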

[2] = target: T1, Kir3.1/Kir3.4 (Homo sapiens); test: Inhibition of GIRK-1/4 channel (unknown origin) expressed in HEK293 cells at 10 uM by automated patch clamp method relative to control; procedure, shortened: as §1
[3] = target: T1, Kir3.1/Kir3.4 (Homo sapiens); test: (§2) Inhibition of GIRK-1/4 channel (unknown origin) expressed in HEK293 cells by automated patch clamp method
Procedure, shortened: (§3)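 Whole-cell currents by automated patch clamp in HEK-293 cells stably expressing GIRK1/4 (Kir3.1/3.4). Screening at 1 and 10 μM on two or three cells. Concentration-response at four concentrations (0.3, 1, 3, 10 μM) on five or six cells, used for IC50. Currents corrected to the K+-free external solution as baseline. Means ± SEM.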

[4] = target: T2, Kir3.1/Kir3.4 (Homo sapiens, UniProt P48544+P48549); test: as §2; procedure, shortened: as §3
T2 sequence (P48549 whole entry): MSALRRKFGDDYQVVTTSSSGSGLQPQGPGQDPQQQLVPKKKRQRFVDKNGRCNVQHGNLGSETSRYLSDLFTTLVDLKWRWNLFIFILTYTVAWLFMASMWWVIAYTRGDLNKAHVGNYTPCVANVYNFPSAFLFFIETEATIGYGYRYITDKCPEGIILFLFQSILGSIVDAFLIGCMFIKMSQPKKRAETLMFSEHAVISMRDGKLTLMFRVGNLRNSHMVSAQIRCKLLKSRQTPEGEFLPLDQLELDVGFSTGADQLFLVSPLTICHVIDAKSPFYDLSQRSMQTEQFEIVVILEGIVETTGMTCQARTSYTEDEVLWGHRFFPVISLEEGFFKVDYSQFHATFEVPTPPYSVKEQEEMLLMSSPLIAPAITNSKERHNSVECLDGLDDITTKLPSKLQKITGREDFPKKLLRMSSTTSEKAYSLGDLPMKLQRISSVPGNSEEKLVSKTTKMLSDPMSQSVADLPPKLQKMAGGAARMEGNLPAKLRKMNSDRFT
T2 sequence (P48544 whole entry): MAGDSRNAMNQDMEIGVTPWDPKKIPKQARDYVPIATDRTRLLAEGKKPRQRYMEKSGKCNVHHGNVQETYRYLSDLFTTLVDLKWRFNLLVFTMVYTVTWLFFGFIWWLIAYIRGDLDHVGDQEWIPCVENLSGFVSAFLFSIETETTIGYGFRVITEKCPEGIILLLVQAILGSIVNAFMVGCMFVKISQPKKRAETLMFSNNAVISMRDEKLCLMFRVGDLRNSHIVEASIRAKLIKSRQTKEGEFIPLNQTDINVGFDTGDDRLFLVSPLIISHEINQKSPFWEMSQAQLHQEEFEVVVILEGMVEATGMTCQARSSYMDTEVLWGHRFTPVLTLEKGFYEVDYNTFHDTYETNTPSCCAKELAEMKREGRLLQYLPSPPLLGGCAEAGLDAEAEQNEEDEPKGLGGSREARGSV

[5] = target: T3, hERG (KCNH2) (Homo sapiens, UniProt Q12809); test: Inhibition of human ERG expressed in HEK293 cells at 1 uM by automated patch clamp method relative to control; details: HEK293 cells that express hERG
Procedure, shortened: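 Automated whole-cell patch clamp in HEK-293 cells stably transfected with hERG (Kv11.1) cDNA. Increasing concentrations (1 and 10 μM) applied, two cells each. Current amplitude inhibition expressed as %, means ± SEM. 10 μM amitriptyline used as reference blocker.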

[6] = target: T3, hERG (KCNH2); test: Inhibition of human ERG expressed in HEK293 cells at 10 uM by automated patch clamp method relative to control; details: HEK293 cells that express hERG

T3 sequence (Q12809 whole entry): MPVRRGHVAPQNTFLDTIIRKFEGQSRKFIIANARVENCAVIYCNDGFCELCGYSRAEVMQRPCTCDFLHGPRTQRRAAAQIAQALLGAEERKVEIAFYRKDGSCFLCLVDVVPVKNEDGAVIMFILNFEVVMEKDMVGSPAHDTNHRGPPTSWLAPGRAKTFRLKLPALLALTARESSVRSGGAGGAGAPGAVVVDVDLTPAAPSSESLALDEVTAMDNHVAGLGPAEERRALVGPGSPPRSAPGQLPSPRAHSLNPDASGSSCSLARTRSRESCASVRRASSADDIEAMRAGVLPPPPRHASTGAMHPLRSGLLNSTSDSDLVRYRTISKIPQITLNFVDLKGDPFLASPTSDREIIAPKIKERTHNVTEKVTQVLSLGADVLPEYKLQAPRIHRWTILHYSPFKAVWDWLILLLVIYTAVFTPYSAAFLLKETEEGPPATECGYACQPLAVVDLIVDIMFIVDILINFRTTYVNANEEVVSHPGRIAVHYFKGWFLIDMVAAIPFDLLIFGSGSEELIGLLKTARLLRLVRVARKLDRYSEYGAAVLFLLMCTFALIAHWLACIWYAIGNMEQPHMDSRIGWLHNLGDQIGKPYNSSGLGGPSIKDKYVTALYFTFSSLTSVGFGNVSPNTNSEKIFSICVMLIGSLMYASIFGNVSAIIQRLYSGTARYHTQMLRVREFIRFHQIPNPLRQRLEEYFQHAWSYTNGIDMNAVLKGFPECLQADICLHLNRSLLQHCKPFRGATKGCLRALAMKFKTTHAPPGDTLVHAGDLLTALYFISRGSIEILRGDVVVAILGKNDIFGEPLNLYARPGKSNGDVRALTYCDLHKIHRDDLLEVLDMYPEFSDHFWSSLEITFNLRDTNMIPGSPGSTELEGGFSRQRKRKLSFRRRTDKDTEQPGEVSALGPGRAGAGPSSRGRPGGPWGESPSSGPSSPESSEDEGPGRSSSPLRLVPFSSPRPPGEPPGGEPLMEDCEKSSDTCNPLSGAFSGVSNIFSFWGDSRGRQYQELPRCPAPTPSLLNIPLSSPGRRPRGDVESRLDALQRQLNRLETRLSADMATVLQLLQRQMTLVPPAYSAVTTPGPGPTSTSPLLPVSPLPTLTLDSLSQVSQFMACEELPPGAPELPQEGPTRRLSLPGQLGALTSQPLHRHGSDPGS

| inhibition [1] | inhibition [2] | Compound | inhibition [3] | IC50 [4] | inhibition at 1 µM [5] | inhibition at 10 µM [6] |
| --- | --- | --- | --- | --- | --- | --- |
| 33.8% | 83.4% | CC(=O)O[C@@H]1[C@@H](OC(C)=O)C(C)(C)/C=C/[C@H](C)[C@H](OC(C)=O)[C@@]2(O)C[C@H](C)[C@H](OC(=O)c3ccccc3)[C@@H]2/C=C(\C)[C@@H]1OC(C)=O | Dose-dependent effect | 1690 nM | 13.2% | 24% |
| 11.2% | 23.5% | CC(=O)O[C@H]1/C(C)=C/[C@H]2[C@@H](OC(=O)c3ccccc3)[C@@H](C)C[C@]2(O)[C@@H](OC(C)=O)[C@@H](C)/C=C/C(C)(C)[C@H](O)[C@H]1O |  |  |  |  |
| 16% | 26.8% | CC(=O)O[C@@H]1[C@@H](O)[C@@H](OC(C)=O)/C(C)=C/[C@H]2[C@@H](OC(=O)c3ccccc3)[C@@H](C)C[C@]2(O)[C@@H](OC(C)=O)[C@@H](C)/C=C/C1(C)C |  |  |  |  |
| 60.6 to 94.2% |  | CCCNCC(O)COc1ccccc1C(=O)CCc1ccccc1 (stereo unspecified) |  |  |  |  |
| 22.2% | 23.7% | C=C1CC[C@@H](OC(=O)/C=C/c2ccccc2)C(C)(C)/C=C/[C@H](C)C(=O)[C@@]2(O)C[C@H](C)[C@H](OC(=O)/C=C/c3ccccc3)[C@@H]2[C@H]1OC(C)=O |  |  |  |  |
| 17.7% | 28.6% | CC(=O)OCC(=O)O[C@@H]1[C@H]2[C@@H](OC(=O)c3ccccc3)[C@@H](C)C[C@]2(O)[C@@H](OC(C)=O)[C@]2(C)C[C@@]1(OC(C)=O)C[C@H]1C(=O)C(C)(C)C[C@@H]12 |  |  |  |  |
| 23.5% | 35.7% | C/C=C(\C)C(=O)O[C@H]1/C(C)=C/[C@H]2[C@@H](OC(=O)c3ccccc3)[C@@H](C)C[C@]2(O)[C@@H](OC(=O)/C(C)=C/C)[C@@H](C)/C=C/C(C)(C)[C@H](OC(C)=O)[C@H]1OC(C)=O |  |  |  |  |
| 16.4% | 45.1% | C/C=C(/C)C(=O)OCC1(C)[C@H]2[C@@H]3C=C(COC(C)=O)[C@@H](O)[C@]4(O)[C@@H](OC(=O)/C(C)=C\C)C(C)=C[C@]4(C3=O)[C@H](C)C[C@H]21 (stereo partly specified) |  |  |  |  |
| 15.3% | 60.8% | C/C=C(\C)C(=O)O[C@H]1[C@@H](C)/C=C/C(C)(C)[C@H](OC(C)=O)[C@@H](OC(C)=O)[C@@H](O)/C(C)=C/[C@H]2[C@@H](OC(=O)c3ccccc3)[C@@H](C)C[C@@]21O |  |  |  |  |

More lines, now with the values behind:

| Compound | inhibition [1] | inhibition [2] | inhibition [3] | IC50 [4] | inhibition at 1 µM [5] | inhibition at 10 µM [6] |
| --- | --- | --- | --- | --- | --- | --- |
| CC(=O)O[C@@H]1C[C@@H](OC(C)=O)C(C)(C)/C=C/[C@H](C)[C@H](OC(C)=O)[C@@]2(O)C[C@H](C)[C@H](OC(=O)c3ccccc3)[C@@H]2/C=C/1C [EUPHORNIN] | 31.1% | 78.7% | Dose-dependent effect | 2630 nM | 3.3% | 19% |
| CC(=O)O[C@@H]1[C@@H](OC(C)=O)C(C)(C)/C=C/[C@H](C)[C@H](OC(C)=O)[C@@]2(O)C[C@H](C)[C@H](OC(=O)c3ccccc3)[C@@H]2/C=C(\C)[C@@H]1O | 16.8% | 66.6% |  |  |  |  |
| C/C=C(/C)C(=O)O[C@H]1C(C)=C[C@@]23C(=O)[C@@H](C=C(C)[C@@H](O)[C@]12O)[C@H]1[C@@H](C[C@H]3C)C1(C)C | 23.8% | 52.3% | Dose-dependent effect | 12100 nM | 1.8% | 7.9% |
| C/C=C(/C)C(=O)OCC1(C)[C@H]2[C@@H]3C=C(C)[C@@H](O)[C@]4(O)[C@@H](OC(=O)/C(C)=C\C)C(C)=C[C@]4(C3=O)[C@H](C)C[C@H]21 (stereo partly specified) | 43.9% | 80.4% | Dose-dependent effect | 1450 nM | 11.2% | 55.4% |
| C/C=C(\C)C(=O)O[C@H]1/C(C)=C/[C@H]2[C@@H](OC(=O)c3ccccc3)[C@@H](C)C[C@]2(O)[C@@H](OC(C)=O)[C@@H](C)/C=C/C(C)(C)[C@H](OC(C)=O)[C@H]1OC(C)=O | 38.5% | 85% | Dose-dependent effect | 1600 nM | 6.5% | 24.4% |
| C/C=C(\C)C(=O)O[C@@H]1C[C@@H](OC(C)=O)C(C)(C)/C=C/[C@H](C)[C@H](OC(C)=O)[C@@]2(O)C[C@H](C)[C@H](OC(=O)c3ccccc3)[C@@H]2/C=C/1C | 35.5% | 88.7% | Dose-dependent effect | 1310 nM | 10.8% | 24.9% |
| CC(=O)O[C@@H]1[C@@H](OC(C)=O)C(C)(C)/C=C/[C@H](C)[C@H](O)[C@@]2(OC(C)=O)C[C@H](C)[C@H](OC(=O)c3ccccc3)[C@@H]2/C=C(\C)[C@@H]1OC(C)=O | 27.2% | 66% | Dose-dependent effect | 3400 nM | 11.2% | 22.7% |
| CC(=O)O[C@H]1[C@@H](C)/C=C/C(C)(C)[C@H](O)[C@@H](O)[C@@H](O)/C(C)=C/[C@H]2[C@@H](OC(=O)c3ccccc3)[C@@H](C)C[C@@]21O | 15.7% | 25.7% |  |  |  |  |
